The subject of test [1] is Mus musculus. Kind of test: Percent increase in the liver triglycerides content of mice treated with 50 mg/kg of compound orally for 45 days. As to conditions: route oral.
The target of test [2] is T1, Carnitine O-palmitoyltransferase 1, muscle isoform (Rattus norvegicus, UniProt Q63704).
T1 sequence (Q63704 whole entry): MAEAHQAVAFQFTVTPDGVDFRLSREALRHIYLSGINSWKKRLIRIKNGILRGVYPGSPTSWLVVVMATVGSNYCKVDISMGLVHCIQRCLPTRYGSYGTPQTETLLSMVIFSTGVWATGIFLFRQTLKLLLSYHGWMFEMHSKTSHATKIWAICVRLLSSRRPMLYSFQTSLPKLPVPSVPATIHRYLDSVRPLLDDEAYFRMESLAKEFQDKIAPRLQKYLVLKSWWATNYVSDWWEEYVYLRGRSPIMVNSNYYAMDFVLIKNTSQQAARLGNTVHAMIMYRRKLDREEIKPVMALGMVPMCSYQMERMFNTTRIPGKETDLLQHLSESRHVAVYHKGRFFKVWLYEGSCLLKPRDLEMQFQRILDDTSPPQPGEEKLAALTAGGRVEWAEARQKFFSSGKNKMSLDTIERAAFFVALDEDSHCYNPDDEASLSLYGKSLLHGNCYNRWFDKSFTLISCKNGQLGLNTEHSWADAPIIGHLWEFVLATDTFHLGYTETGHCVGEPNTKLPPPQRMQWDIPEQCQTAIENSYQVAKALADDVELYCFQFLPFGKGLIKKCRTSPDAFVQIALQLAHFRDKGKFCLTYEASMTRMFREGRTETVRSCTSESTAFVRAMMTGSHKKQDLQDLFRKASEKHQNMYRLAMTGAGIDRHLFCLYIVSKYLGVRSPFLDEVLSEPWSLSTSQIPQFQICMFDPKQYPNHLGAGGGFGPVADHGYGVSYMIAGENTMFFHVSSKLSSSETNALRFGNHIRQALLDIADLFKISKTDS
Kind of test: In vitro inhibition of [14C]palmitoyl-CoA and carnitine binding to carnitine palmitoyltransferase I of rat heart mitochondria. The essentials:
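Intact mitochondria freshly isolated from the hearts of fed male Sprague-Dawley rats, suspended in buffer with 75 mM sucrose. Assay medium at pH 7.5 with [14C]palmitoyl-CoA and L-carnitine, and inhibitor at 0–3 mM. Run 1 min at 37 °C; [14C]palmitoyl incorporated into carnitine was measured. IC50 was taken from the inhibition curve; mean of two determinations in triplicate.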

Test [3] addresses T2, Carnitine O-palmitoyltransferase 1, liver isoform (Rattus norvegicus, UniProt P32198).
T2 sequence (P32198 whole entry): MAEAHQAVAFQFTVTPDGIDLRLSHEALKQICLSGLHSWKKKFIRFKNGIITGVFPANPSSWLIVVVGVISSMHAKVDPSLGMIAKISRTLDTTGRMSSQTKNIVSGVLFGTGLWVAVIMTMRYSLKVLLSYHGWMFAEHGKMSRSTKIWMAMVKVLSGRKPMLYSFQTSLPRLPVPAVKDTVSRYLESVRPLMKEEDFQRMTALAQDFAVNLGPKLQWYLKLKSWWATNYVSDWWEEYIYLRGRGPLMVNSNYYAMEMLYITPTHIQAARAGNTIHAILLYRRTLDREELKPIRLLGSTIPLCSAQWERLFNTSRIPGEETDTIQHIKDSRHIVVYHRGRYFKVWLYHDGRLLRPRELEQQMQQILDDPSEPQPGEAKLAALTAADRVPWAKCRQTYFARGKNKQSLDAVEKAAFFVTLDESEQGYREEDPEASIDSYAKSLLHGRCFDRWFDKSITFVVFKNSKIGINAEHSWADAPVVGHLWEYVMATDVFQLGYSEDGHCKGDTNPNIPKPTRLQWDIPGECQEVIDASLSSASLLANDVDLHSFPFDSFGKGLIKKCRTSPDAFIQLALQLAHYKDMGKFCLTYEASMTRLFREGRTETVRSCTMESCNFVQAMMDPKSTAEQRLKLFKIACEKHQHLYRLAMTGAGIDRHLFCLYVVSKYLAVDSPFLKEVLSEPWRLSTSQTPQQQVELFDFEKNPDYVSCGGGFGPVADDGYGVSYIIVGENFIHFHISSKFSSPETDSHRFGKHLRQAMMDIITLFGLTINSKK
The test is described as follows: Inhibition of rat liver carnitine palmitoyltransferase I. The note with it: read-out: Ki app. The essentials:
(§1)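 Intact mitochondria freshly isolated from the livers of fed male Sprague-Dawley rats, suspended in buffer with 225 mM sucrose. Assay medium at pH 7.5 with [14C]palmitoyl-CoA and L-carnitine, and inhibitor at 0–3 mM. Run 1 min at 37 °C; radiolabelled palmitoylcarnitine formation was measured. IC50 was taken from the inhibition curve; mean of two determinations in triplicate.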

The subject of test [4] is Mus musculus. The test is described as follows: Percent decrease in the serum fructosamine level of mice treated with 50 mg/kg of compound orally for 45 days. As to conditions: route oral. In kind it is functional. In short, it runs like this: (§2)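 Male C57BL/KsJ-db/db mice, 8 weeks old, n=8 per group. Dosed orally at 50 mg/kg or an equimolar dose, twice daily for 45 days; controls got 0.5% carboxymethylcellulose vehicle at 10 mL/kg. Sampled 9 h after the last dose, after a 9 h fast. Percent change was calculated against untreated db/db controls.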

Test [5] has as its system Mus musculus. The test is described as follows: Percent decrease in the liver glycogen level of mice treated with 50 mg/kg of compound orally for 45 days. In kind it is functional. The note with it: route oral. The essentials: as §2
Test [6] deals with Mus musculus. The test is described as follows: Percent decrease in the serum glucose level of mice treated with 50 mg/kg of compound orally for 45 days. It counts as functional. The note with it: route oral. In short, it runs like this: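 Oral dosing of male C57BL/KsJ-db/db mice (8 weeks old, n=8) at 50 mg/kg or an equimolar dose, twice daily for 45 days; vehicle was 0.5% carboxymethylcellulose. Serum was collected 9 h after the last dose, after a 9 h fast. Glucose was measured with an autoanalyzer kit; percent reduction was calculated against untreated db/db controls; Student's t test.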

Test [7] is filed under the species Rattus norvegicus. The test is described as follows: Percent decrease of oleoylcarnitine levels in isolated rat hepatocytes at 3 mM compound concentration; No variation.
For test [8], the system named is Mus musculus. The test is described as follows: Percent increase of free fatty acids level in serum of mice treated with 50 mg/kg of compound orally for 45 days. The note with it: route oral.
The species entered for test [9] is Rattus norvegicus. The test is described as follows: Effective dose of compound that reduces serum beta-hydroxybutyrate levels in rats.
The test system of test [10] is Mus musculus. The test is described as follows: Level of fructosamine in […] mice serum after treating with 50 mg/kg of compound orally for 45 days (originally-4.80+/-0.17 mmol/L). It counts as functional. The note with it: route oral.
In test [11] the test system is Mus musculus. The test is described as follows: Level of glucose in […] mice serum after treating with 50 mg/kg of compound orally for 45 days (originally-673.9+/-44.09 mg/dL). It counts as functional. The note with it: route oral.
Test [12] concerns the target T2, Carnitine O-palmitoyltransferase 1, liver isoform. The test is described as follows: Inhibition of [14C]palmitoyl-CoA and carnitine binding to carnitine palmitoyltransferase I from rat liver mitochondria. In short, it runs like this: as §1

The structures appear in SMILES notation. Where only a bound is given, the exact number is not on record here.

A word on the IC50: it is the concentration needed to halve the response being measured. High values mean lower potency, low ones higher potency. As a reminder, the ED50 is the dose at which the effect has come halfway, by size or by number of responders.

As to `CCCCCCCCCCCCCCNC(=O)N[C@@H](CC(=O)[O-])C[N+](C)(C)C`, the Increase in the test on Mus musculus [1] came to 38%; in the test with Mus musculus [8], 20%. The half-inhibitory concentration (IC50) in [2] stood at 43.4 µM; in test [12], 1.1 µM. For the same molecule, in test [3], the Ki was determined as 0.36 µM. Further, the Decrease with Mus musculus [4] is -30%; with Mus musculus [5], -25%; with Mus musculus [6], -25%; in the test listed under Rattus norvegicus [7], “No variation”. For the same molecule, in the test listed under Rattus norvegicus [9], the 50% effective dose (ED50) stood at 14.5 mg/kg. The Level in serum with Mus musculus [10] stood at 3.37 mM l-1; with Mus musculus [11], 202.6 mg/dL.

With `CCCCCCCNC(=O)N[C@@H](CC(=O)[O-])C[N+](C)(C)C`, the results for the half-maximal inhibitory concentration (IC50) in [2] and in [12] were more than 300 µM and 43.6 µM, respectively.

Consider `CCCCCCCCCCCCCCNC(=O)N[C@H](CC(=O)[O-])C[N+](C)(C)C` [TEGLICAR], for which the IC50 in [2] came out at 167 µM; in [12] it was 58.8 µM.

With `CCCCCCCCOC(=O)N[C@@H](CC(=O)[O-])C[N+](C)(C)C`, the concentration for half-maximal inhibition (IC50) came out at 80.1 µM in test [2] and 9.5 µM in test [12].

As for `CCCCCCCCCNC(=O)N[C@@H](CC(=O)[O-])C[N+](C)(C)C`, the IC50 is 46.2 µM in test [2] and 31.3 µM in test [12].

Take `CCCCCCCCCCCCS(=O)(=O)N[C@H](CC(=O)[O-])C[N+](C)(C)C`: the half-maximal inhibitory concentration (IC50) in [2] is more than 10 µM; in test [12] it was 6 µM.

Regarding `CCCCCCCCOC(=O)N[C@H](CC(=O)[O-])C[N+](C)(C)C`, the IC50 in test [2] and in test [12] was more than 300 µM throughout.

In the case of `CCCCCCCCCNC(=O)N[C@H](CC(=O)[O-])C[N+](C)(C)C`, the IC50 in test [2] and in test [12] was more than 300 µM in each case.

`CCCCCCCCCCCNC(=O)N[C@@H](CC(=O)[O-])C[N+](C)(C)C`: the IC50 in test [2] was determined as 118 µM.

With `CCCCCCCCCCCCS(=O)(=O)N[C@@H](CC(=O)[O-])C[N+](C)(C)C`, the IC50 in [2] was 3.4 µM; in test [12], 0.7 µM.

Turning to `CCCCCCCCCCCCNC(=O)N[C@@H](CC(=O)[O-])C[N+](C)(C)C`, the IC50 in [2] was more than 120 µM; in [12], 1.8 µM.

These data come from ChEMBL document CHEMBL1145104, “Discovery of a long-chain carbamoyl aminocarnitine derivative, a reversible carnitine palmitoyltransferase inhibitor with antiketotic and antidiabetic activity” (J Med Chem, 2003).
